Bioassay records deposited in PubChem by several laboratories.
STAT3 blocker: inhibitors of IL-6 induced STAT3 signaling; U3A cells, IL-6 STAT3-luciferase reporter, luminescence; host cell line lacks STAT1; inhibition, % at 5.5 µM; actives 0.89% (n = 190,000);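 active = inhibition above the mean inhibition across all screened compounds plus 3 SD, cut at about 44% in these data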;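 also: 0% = DMSO only wells and 100% = 100 µM nifuroxazide control wells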
STAT1 inh: inhibitors of IFN-gamma induced STAT1 signaling. NIH 3T3 STAT1-luciferase reporter, luminescence. inhibition, % at 5.5 µM. actives 0.35% (n = 200,000);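 active = inhibition above a set limit, the mean inhibition across all tested compounds plus 3 SD, cut at about 34% in these data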;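 also: 0% = IFN-gamma with DMSO and 100% = IFN-gamma with 300 µM nifuroxazide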
STAT3 activator: activators of IL-6 induced STAT3 signaling; U3A cells, IL-6 STAT3-luciferase reporter, luminescence; 100% = signal with IL-6 EC80 alone; activation (% of control), % at 5.6 µM; actives 0.91% (n = 190,000); AID 871;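 active = activation above the screen-wide mean of compound activation plus 3 SD, cut at about 130% in these data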;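 also: 0% = background luminescence of wells with medium and substrate only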
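Assay system – human STAT1-deficient U3A cells with stable STAT3-luciferase reporter · Also added – IL-6 (33 ng/mL) · Schedule – compound 1 h, then IL-6 6 h at 37 °C · Technique – reporter luminescence signal · Evaluation – % activation versus median of IL-6-stimulated wells · Benchmarks – IL-6-only wells as 100% reference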
APP 5'UTR act: activates APP 5'UTR luciferase reporter | activation, % at 2 µM | actives 1% (n = 190,000) | SH-SY5Y APP 5'UTR luciferase reporter, luminescence; zero percent = DMSO vehicle wells;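 active = activation above a set limit, based on mean plus 3 SD of controls, cut at about 140% in these data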
NF-kB neuron act: compounds increasing NF-kB expression in human neuronal cells; AID 1239; NF-kB reporter expression; active compounds read high; fold change at 12.5 µM; actives 1.6% (n = 190,000); in the data active = fold change above about 3.3
STAT1 act: activators of IFN-gamma induced STAT1 signaling | NIH 3T3 STAT1-luciferase reporter, luminescence; 100% = IFN-gamma alone, no compound | activation (% of control), % at 5.5 µM | actives 2.6% (n = 200,000);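 active = activation above the screen-wide mean activation plus 3 SD, cut at about 130% in these data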;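 also: raw ratio to IFN-gamma control signal so 100% means no change and 0% no light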
STAT1 act conf: STAT1 activation, confirmation assay; shares compounds with STAT1 act; NIH 3T3 STAT1-luciferase reporter, IFN-gamma potentiation, luminescence; 100% = IFN-gamma EC80 alone, no compound; activation (% of control), % at 5.7 µM; actives 97% (n = 1,200);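 active = activation above a set limit carried over from the earlier primary STAT1 screen, cut at about 140% in these data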;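 also: simple ratio to median IFN-gamma plus DMSO wells so 0% means no light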
NFkB act STAT1ct: activates NF-kappaB, counter-screen to STAT1 activators. shares compounds with STAT1 act. HEK293T NF-kB luciferase reporter, TNF-alpha stimulated, luminescence; 100% = TNF-alpha with vehicle only. activation (% of control), % at 5.7 µM. actives 43% (n = 1,200). AID 1306;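 active = activation above the mean of solvent-only control wells plus 3 SD, set per campaign, cut at about 130% in these data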;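 also: TNF-alpha given at a submaximal dose yielding about 80% of full reporter signal; values are well signal over median control so 100% means no change and 0% no light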
STAT3 act 2: human STAT3 activation in STAT1 activator counter-screen; U3A cells STAT3-luciferase reporter, IL-6, luminescence; cells lack STAT1; 100 = IL-6 alone, no compound effect; activation (% of control), % at 5.7 µM; shares compounds with STAT1 act; AID 1316; actives 46% (n = 1,200);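 active = activation above the solvent-only control well mean plus 3 SD, set per plate batch, cut at about 110% in these data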;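 also: 0% = no luminescence and 100% = median IL-6 plus DMSO wells; higher means more STAT3 reporter activation so hits are non-selective activators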
Active calls of the source: *; x = no result shown. Most compounds without a hit are left out; they make up all but 4.9% or so of the library.

SMILES | STAT3 blocker | STAT1 inh | STAT3 activator | APP 5'UTR act | NF-kB neuron act | STAT1 act | STAT1 act conf | NFkB act STAT1ct | STAT3 act 2
O=C(Nc1cnc2ccccc2c1)c1ccco1 | 35 | -58 | 73 | 157* | 6.2* | 152* | 183* | 105 | 90
CCCOC(=O)c1ccc(-c2ccc(C=O)o2)cc1 | -16 | -70 | 112 | 105 | 4.8* | 162* | 217* | 132 | 104
COc1ccc(-n2ncc3c(NCC4CCCO4)ncnc32)cc1 (stereo not drawn) | 10 | -79 | 94 | 114 | 2.7 | 172* | 182* | 131 | 122*
Cc1sc(NC(=O)c2ccccc2)c(C#N)c1-c1ccccc1 | -5 | -74 | 104 | 138* | 4.9* | 166* | 200* | 141* | 108
CC(=O)c1cnc2cc(C)nn2c1C | -8 | -13 | 112 | -1 | 1 | 112 | x | x | x
C=CCNC(=O)c1c(Cl)nc(C)c([N+](=O)[O-])c1C | -2 | -4 | 105 | -4 | 1.4 | 104 | x | x | x
C[N+]1(C2CCC3CCCC2C3O)CCCC1 (stereo not drawn) | 8 | 3 | 93 | 9 | 1.4 | 98 | x | x | x
Fc1ccc2nc(Nc3nc4cc5c(cc4s3)OCCO5)sc2c1 | 4 | -74 | 97 | 102 | 1.6 | 166* | 194* | 125 | 105
O=C1C2C3C=CC(C2C(=O)N1CCCO)C1C2C(=O)N(CCCO)C(=O)C2C31 (stereo not drawn) | -3 | -8 | 101 | -5 | 1 | 108 | x | x | x
CCOC(=O)N/N=C(/c1ccccc1)C1CCCCC1 | 5 | 0 | 96 | 12 | 1.3 | 100 | x | x | x
Cc1cc(NCCOCCO)n2ncc(-c3ccc(Cl)cc3)c2n1 | -10 | -83 | 110 | 152* | 3.6* | 177* | 265* | 135* | 133*
O=C(NNc1cccc(Cl)n1)Nc1cccc(Cl)c1 | 1 | 3 | 97 | -2 | 1.1 | 97 | x | x | x
CC(C)c1onc(C(=O)NC2CCCC2)c1[N+](=O)[O-] | 15 | -1 | 93 | 2 | 0.87 | 100 | x | x | x
Cc1c(-c2ccccc2)[nH]n2c(=O)c3c(nc12)CCCC3 | -23 | -62 | 122 | 51 | 2.1 | 155* | 174* | 130 | 117*
CN(C)S(=O)(=O)c1ccc(C(=O)NCCSc2ccc(Br)cc2)cc1 | 5 | 4 | 97 | -7 | 0.95 | 96 | x | x | x
N#C/C(=N\Nc1ccc(F)cc1)C(=N)N1CCCCC1 | -1 | -59 | 105 | 138* | 8.2* | 155* | 216* | 127 | 115*
CCC/C=N/Nc1nc2ccccc2s1 | -5 | -71 | 112 | 82 | 6* | 163* | 225* | 143* | 127*
COc1nc(N=C(N)N)nc2ccc(C)cc12 | -31 | -17 | 121 | 8 | 1.2 | 115 | x | x | x
Clc1ccc(-n2ncc3c(NCC4CCCO4)ncnc32)cc1 (stereo not drawn) | 18 | -66 | 85 | 156* | 3.4* | 163* | 254* | 133 | 110
CCc1ccc(NC(=O)C(=S)NC2CCCCC2)cc1 | 13 | -67 | 98 | 116 | 2.9 | 160* | 200* | 144* | 113*
O=C(O/N=C\c1ccc(N2CCOCC2)c([N+](=O)[O-])c1)c1ccccc1Cl | 8 | -3 | 100 | 8 | 0.92 | 102 | x | x | x
COc1ccc(/C=N/NC(=O)c2[nH]ncc2Br)c(OC)c1 | 6 | -55 | 103 | 26 | 1.8 | 155* | 162* | 122 | 114*
